Legend:
[1] = molecular target: Histamine H3 receptor (Mus musculus) (UniProt P58406); assay: In vivo antagonist activity at Histamine H3 receptor was screened by measuring the effect on brain histamine turnover after oral application to mice.; type: functional, organism-based
Outline: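 Swiss mice dosed orally; in vivo H3 antagonist activity tested at least in triplicate, per Garbarg et al.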

[2] = molecular target: Histamine H2 receptor (Cavia porcellus) (UniProt P47747); assay: Compound was tested in vitro for its Histamine H2 receptor activity on guinea pig atrium.; type: functional, tissue-based; details: Cardiac atrium
Sequence of Histamine H2 receptor (Cavia porcellus) (P47747 whole entry): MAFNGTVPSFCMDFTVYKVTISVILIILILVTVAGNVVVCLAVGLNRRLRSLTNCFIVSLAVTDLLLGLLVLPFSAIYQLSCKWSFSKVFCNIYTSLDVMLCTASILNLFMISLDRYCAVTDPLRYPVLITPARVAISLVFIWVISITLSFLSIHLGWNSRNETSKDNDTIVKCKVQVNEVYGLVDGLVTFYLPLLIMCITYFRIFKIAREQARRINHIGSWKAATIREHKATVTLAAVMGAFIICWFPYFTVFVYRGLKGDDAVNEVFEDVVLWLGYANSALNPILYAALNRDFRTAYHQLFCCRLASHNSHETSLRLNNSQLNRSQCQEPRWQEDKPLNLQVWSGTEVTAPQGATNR

[3] = molecular target: Histamine H1 receptor (Cavia porcellus) (UniProt P31389); assay: Compound was tested in vitro for its Histamine H1 receptor activity on guinea pig ileum.; type: functional, tissue-based
Sequence of Histamine H1 receptor (Cavia porcellus) (P31389 whole entry): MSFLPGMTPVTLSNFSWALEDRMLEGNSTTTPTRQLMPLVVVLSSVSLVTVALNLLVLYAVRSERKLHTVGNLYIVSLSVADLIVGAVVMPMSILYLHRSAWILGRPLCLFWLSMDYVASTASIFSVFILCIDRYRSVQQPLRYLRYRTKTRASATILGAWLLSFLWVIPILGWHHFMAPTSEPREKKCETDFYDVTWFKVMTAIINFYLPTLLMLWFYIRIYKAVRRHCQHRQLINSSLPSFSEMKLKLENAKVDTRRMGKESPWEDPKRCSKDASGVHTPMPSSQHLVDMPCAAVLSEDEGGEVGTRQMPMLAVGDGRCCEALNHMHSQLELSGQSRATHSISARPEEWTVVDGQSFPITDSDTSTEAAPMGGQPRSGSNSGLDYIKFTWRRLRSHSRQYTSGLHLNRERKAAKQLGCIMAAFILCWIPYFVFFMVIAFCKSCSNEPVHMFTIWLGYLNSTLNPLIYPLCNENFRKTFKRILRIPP

[4] = molecular target: Histamine H3 receptor (Rattus norvegicus) (UniProt Q9QYN8); assay: (§1) In vitro antagonist potency at Histamine H3 receptor measured as K+-evoked [3H]histamine release from synaptosomes of rat cerebral cortex.; type: functional, subcellular; details: Brain
Sequence of Histamine H3 receptor (Rattus norvegicus) (Q9QYN8 whole entry): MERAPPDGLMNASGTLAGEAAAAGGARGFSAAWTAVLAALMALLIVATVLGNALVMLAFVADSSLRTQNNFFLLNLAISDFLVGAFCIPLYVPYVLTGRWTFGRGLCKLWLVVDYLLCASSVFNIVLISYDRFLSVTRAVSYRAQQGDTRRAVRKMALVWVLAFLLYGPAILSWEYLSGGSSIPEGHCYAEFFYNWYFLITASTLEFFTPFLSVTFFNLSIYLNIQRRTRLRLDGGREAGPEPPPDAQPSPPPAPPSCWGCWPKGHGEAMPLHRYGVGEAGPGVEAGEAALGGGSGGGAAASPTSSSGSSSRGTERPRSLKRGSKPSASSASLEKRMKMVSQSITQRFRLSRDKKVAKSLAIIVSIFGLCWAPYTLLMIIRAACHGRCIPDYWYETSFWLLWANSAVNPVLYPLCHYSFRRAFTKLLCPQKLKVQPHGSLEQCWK
Outline: (§2)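 Rat cerebral cortex synaptosomes; [³H]histamine release evoked by K⁺ depolarization; antagonist activity measured at least in triplicate, per Garbarg et al.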

Histamine H3 receptor = Histamine H3 receptor (Rattus norvegicus, UniProt Q9QYN8); assay: as §1; type: functional, subcellular, Brain; outline: as §2
Sequence of Histamine H3 receptor (Q9QYN8 whole entry): as above

[5] = molecular target: Histamine H1 receptor (Cavia porcellus) (UniProt P31389); assay: Compound was tested in vitro for its Histamine H1 receptor activity on guinea pig ileum; type: functional, tissue-based

Sequence of Histamine H3 receptor (Mus musculus) (P58406 whole entry): as the sequence (Q9QYN8 whole entry) above, with T15A, A286T, A290G, R387H, I389V counted along it

| Structure (SMILES) | ED50 [1] | -Log K [2] | -Log K [3] | -Log K [4] | Ki (Histamine H3 receptor) | -Log K [5] |
| --- | --- | --- | --- | --- | --- | --- |
| CCCC#Cc1ccc(OCCCc2cnc[nH]2)cc1 | – | – | – | – | 140 nM | – |
| C#Cc1ccc(OCCCc2cnc[nH]2)cc1 | – | – | – | – | 2.3 nM | – |
| C#Cc1ccc(OCCCc2c[nH]cn2)cc1 | 0.12 mg/kg | < 4.8 | – | 8.6 | – | < 5.5 |
| C[Si](C)(C)C#Cc1ccc(OCCCc2c[nH]cn2)cc1 | 1.1 mg/kg | < 4.6 | – | 7.4 | 36 nM | < 5 |

Second part, led by results:

| ED50 [1] | -Log K [2] | -Log K [3] | -Log K [4] | Ki (Histamine H3 receptor) | Structure (SMILES) | -Log K [5] |
| --- | --- | --- | --- | --- | --- | --- |
| 1.3 mg/kg | < 4.7 | < 5 | 8.1 | 7.5 nM | CC#Cc1ccc(OCCCc2c[nH]cn2)cc1 | – |
| – | – | – | – | 123 nM | CC(C)(C)C#Cc1ccc(OCCCc2cnc[nH]2)cc1 | – |
| 2.2 mg/kg | < 4.7 | < 5.9 | 6.9 | – | CCCC#Cc1ccc(OCCCc2c[nH]cn2)cc1 | – |
| 2.2 mg/kg | < 4.6 | < 5.6 | 6.9 | – | CC(C)(C)C#Cc1ccc(OCCCc2c[nH]cn2)cc1 | – |
